Compound activity as filed in PubChem BioAssay.
Sampled rows, rich in hits. Any-hit rate of the full collection: about 1.7%.
Scp-1 inhibitor: Scp-1 (human) phosphatase inhibition. Q9GZU7. Recombinant Scp1, phosphopeptide, malachite green phosphate absorbance. inhibition, % at 20 µM. actives 0.88% (n = 340,000). AID 493091;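 active = inhibition above about 50% at 20 µM, limit read from the data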
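Times: enzyme reaction 45 min at room temperature, colour 5 min, stabilisation 30 min. Material: SCP-1 catalytic fragment, aa 76-261. Medium: Acidic Tris acetate buffer with magnesium and detergent. Signal: colorimetric free-phosphate detection, absorbance 630 nm. Read-out basis: % inhibition of SCP-1 phosphate liberation. Reagent: Phosphorylated 17-residue peptide substrate.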
STEP inh: STEP (human) phosphatase inhibition. recombinant STEP, OMFP fluorogenic substrate, fluorescence. inhibition, % at 20 µM. actives 0.25% (n = 360,000);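 active = inhibition at 20 µM, scaled per plate between control wells, above about 37%, limit read from the data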
Target sequence (P54829 whole entry, looked up): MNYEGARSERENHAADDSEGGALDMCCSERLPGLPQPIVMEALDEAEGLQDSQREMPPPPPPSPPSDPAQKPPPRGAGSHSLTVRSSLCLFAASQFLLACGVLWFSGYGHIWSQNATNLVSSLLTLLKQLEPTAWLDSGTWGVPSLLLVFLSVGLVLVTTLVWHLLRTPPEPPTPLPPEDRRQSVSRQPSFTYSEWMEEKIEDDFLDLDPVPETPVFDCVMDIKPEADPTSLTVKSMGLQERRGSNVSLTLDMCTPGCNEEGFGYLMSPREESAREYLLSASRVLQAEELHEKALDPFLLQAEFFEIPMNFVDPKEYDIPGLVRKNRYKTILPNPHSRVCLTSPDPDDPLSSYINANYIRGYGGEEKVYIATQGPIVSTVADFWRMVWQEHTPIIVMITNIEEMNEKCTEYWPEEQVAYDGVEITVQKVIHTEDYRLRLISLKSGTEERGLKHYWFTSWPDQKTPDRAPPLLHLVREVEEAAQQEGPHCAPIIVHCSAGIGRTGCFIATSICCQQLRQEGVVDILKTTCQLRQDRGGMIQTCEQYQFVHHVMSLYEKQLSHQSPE
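Test system: STEP tyrosine phosphatase / Reagent: OMFP at 25 µM / Doses: 20 µM, 1% DMSO / Read-out: percent inhibition scaled to no-enzyme and uninhibited-enzyme controls, plate-pattern corrected / Detection: FITC-channel fluorescence of OMFP product / Medium: Bis-Tris buffer pH 6.0, 2.5 mM DTT, 0.005% Tween 20 / Schedule: 20 min at room temperature, dark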
LMPTP inh: blocks human LMPTP phosphatase. P24666. recombinant LMPTP-A, OMFP fluorogenic substrate, fluorescence intensity. inhibition, % at 20 µM. actives 0.22% (n = 360,000);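 active = compounds that cut the enzyme signal by at least half of the control window in the single-dose screen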
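Test system – LMPTP-A phosphatase enzyme · Quantity – 0.625 nM LMPTP-A final · Reagent – OMFP substrate, 400 µM final · Dosing – one test concentration per compound, 20 µM, with 3% DMSO overall · Timing – 50 min enzyme reaction at room temperature, protected from light · Detection – fluorescence intensity · Controls – substrate-only low control, DMSO enzyme-plus-substrate high control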
SUMO1 PPI mod: SUMO1-SIM interaction modulation | P63165 | SUMO1 binding to a labelled peptide, TR-FRET, 1 h | inhibition, % at 20 µM | actives 0.33% (n = 360,000) | AID 602429; in the data active = inhibition above about 37%
DNMT1 block: DNMT1 (human) enzyme inhibition; AID 588458; DNMT1 molecular beacon, Hinp1I cleavage, fluorescence; inhibition (reported as % activation of signal), % at 10 µM; actives 0.83% (n = 360,000); P26358; in the data active = inhibition above about 50%
Numbers stand for hits; – = inactive; · = no result shown; ! = repeats disagree.

SMILES | Scp-1 inhibitor | STEP inh | LMPTP inh | SUMO1 PPI mod | DNMT1 block
O=C1/C(=C\c2ccco2)CCC/C1=C\c1ccco1 | – | – | – | – | 73
CCN(C)C1CN(Cc2cn(Cc3ccc(C(F)(F)F)cc3)nn2)S(=O)(=O)C1 (stereo unspecified) | · | · | – | – | ·
COc1ccc(Cc2nnc(NC(=O)c3ccccc3C)s2)cc1 | – | – | – | – | –
COc1ccc(N/C=C(\C(C)=O)c2ccc(OC)c(OC)c2)cc1OC | – | – | – | – | –
NC(=S)n1[nH]c(-c2ccc([N+](=O)[O-])cc2)c(N=Nc2cccc([N+](=O)[O-])c2)c1=O | 73.6 | – | 57.5 | 87.6 | –
Cc1ccc(-c2cnc(C(O)c3cc(F)cc(Cl)c3)[nH]2)cc1 (stereo unspecified) | · | – | – | – | –
Cc1ccc(Cl)cc1NC1=C/C(=N\S(=O)(=O)c2cccs2)c2ccccc2C1=O | – | – | – | – | 57!
O=C1c2ccc3c4c(ccc(c24)C(=O)N1c1ccc(O)cc1)C(=O)N(c1ccc(O)cc1)C3=O | – | – | – | 88.2 | –
O=C(Nc1ccc2nc(-c3ccco3)c(-c3ccco3)nc2c1)NC1CC1 | 92 | 54 | 70 | 76 | 93
CCN(CC)c1ccc(/C=C(/C#N)c2nc3ccc(C)cc3[nH]2)c(OC(C)C)c1 | – | – | – | – | 53
Cc1[nH]n(-c2ccccc2)c(=S)c1C=Nc1ccc([N+](=O)[O-])cc1 | 74 | – | – | – | –
O=C(Nc1cc(C(=O)Nc2ccccc2C(=O)O)cc(C(=O)Nc2ccccc2C(=O)O)c1)c1ccccc1 | – | – | – | 42 | –
CN(C)S(=O)(=O)c1cccc(C(=O)OCC(=O)c2ccc3c(c2)NC(=O)CO3)c1 | – | – | – | – | –
Clc1ccc(-c2nn3c(-c4ccccc4)nnc3s2)cc1 | – | – | – | – | –
COc1ccc(CNC2CC(C)N(C)CC2C)cc1OC (stereo unspecified) | – | – | 53 | – | –
N#Cc1ccc(CSc2nnc(NC(=O)c3ccc4ncsc4c3)s2)cc1 | – | – | – | 39.9 | –
O=C(NCC1CCCO1)c1cc2nc(-c3ccco3)cc(C(F)(F)Cl)n2n1 (stereo unspecified) | – | – | – | – | –
N#C/C(=C\c1ccc(OCc2ccccc2)cc1)C(=O)Nc1ccc(C(=O)O)cc1 | 85.5 | · | · | · | ·
Cc1c(C(=O)Nc2ccc(F)cc2)cn2c(nc3ccccc32)c1C#N | – | – | – | – | –
COc1ccc(Nc2nc(-c3ccc4c(c3)NC(=O)CO4)cs2)cc1 | – | – | 54.0 | – | –
O=c1cc2oc3cc(O)c(O)cc3c(-c3ccccc3[N+](=O)[O-])c-2cc1O | – | – | 90.2 | – | –
NS(=O)(=O)c1ccc(CCNC(=O)c2ccc3c(=O)n4c(nc3c2)CCCCC4)cc1 | – | – | – | – | –
COc1cccc(C(=O)OCC(=O)Nc2ccc3c(c2)OCCO3)c1 | – | – | – | – | –
O=C(NCC1CCCN(C(=O)c2cccc(C(F)(F)F)c2)C1)c1ccc(F)cc1 (stereo unspecified) | – | – | – | – | –
CC(=O)N1c2ccc(S(=O)(=O)NCCC(=O)Nc3ccc(OC(F)(F)F)cc3)cc2CC1C (stereo unspecified) | – | – | – | – | –
SMILES | Scp-1 inhibitor | STEP inh | LMPTP inh | SUMO1 PPI mod | DNMT1 block
CC1=NN2C(=N)/C(=C\c3cc(C)n(Cc4ccccc4)c3C)C(=O)N=C2S1 | – | – | – | – | –
O=C(O)c1ccc(N2Cc3ccccc3C2)cc1O | 71.2 | – | – | – | –
CCn1cc(C(=O)O)c(=O)c2cc(F)c(N3CCN(C(=S)NC(=O)c4ccccc4F)CC3)cc21 | – | – | 70 | – | –
CC(=O)Nc1ccc(/C=N/NC(=O)c2cc(-c3ccco3)nc3ccccc23)cc1 | – | – | – | – | –
CC(=O)Nc1ccc(CNc2nc(NCc3cccs3)nc3ccsc23)cc1 | · | – | 61 | – | –
O=C(NCCCN1CCCC1=O)C1CCN(S(=O)(=O)c2ccc(Cl)cc2)CC1 | – | – | – | 38.3 | –
Cc1ccc(/C=c2/sc3nnc(-c4ccccc4Cl)n3c2=O)o1 | – | – | – | – | –
Cc1ccc(C(=O)ONc2ccc(N=NC(=O)c3ccccc3O)cc2)cc1 | 110.4 | 77.1 | 78.4 | – | –
COc1cc([N+](=O)[O-])cc(/C=C2/SC(=S)N(Cc3ccccc3)C2=O)c1O | – | – | – | 64 | –
CNc1ccccc1C(=O)OCC(=O)N1CCc2ccccc2C1 | · | – | – | – | –
O=C(/C=C/c1ccc2c(c1)OCO2)NCCS(=O)(=O)N1CCN(c2ccc(F)cc2)CC1 | – | – | – | – | –
O/C=c1\ccc2cccc3nc(C(F)(F)F)nc1c23 | – | – | – | – | 50.2
COc1ccc(CCNC(=O)c2cc3c(=O)n4cccc(C)c4nc3s2)cc1OC | – | – | – | 40.0 | –
CCCN=C1N(CC)C[C@@H]2[C@@H]3C(=O)N(C)C(=O)[C@@H]3[C@](CC)(C(=O)OC)N12 | – | – | – | – | –
COc1ccc(-n2nc(C(=O)NCC(=O)NC(C)C)c3ccccc3c2=O)cc1Cl | – | – | – | – | –
CC(C)(C)c1ccc(-n2ncc3c2CCCC3NC(=O)CCN2CCCC2=O)cc1 (stereo unspecified) | – | – | – | – | –
COC(=O)c1ccccc1NC(=O)CSc1nc(NC(=O)c2ccccc2)c2c(C)c(C)oc2n1 | – | – | – | 67 | –
C=C1c2cccc(O)c2C(O)=C2C(=O)[C@]3(O)C(O)=C(C(N)=O)C(=O)[C@@H](N(C)C)[C@@H]3[C@@H](O)[C@H]12 | – | – | 88 | 72 | 90
CCOC(=O)N1CCN(c2cc(NCCC(=O)O)c3c4c(onc24)-c2ccccc2C3=O)CC1 | 75.8 | – | – | 43.6 | 67.2
Cc1c(Cl)cccc1NC(=S)NNS(=O)(=O)c1ccc([N+](=O)[O-])cc1 | – | – | – | – | –
Cc1ccc(C(=O)NCC(=O)Nc2ccc3c(c2)CCC3)cc1C | – | – | – | – | –
O=C(CSc1nc2ccccc2c(=O)n1CCCO)Nc1ccc2c(c1)OCCO2 | – | – | – | – | –
COc1cc(Cl)ccc1OC1(C)CCN(Cc2cccc(OC)c2OC)C1 (stereo unspecified) | · | – | – | – | –
O=C1C=CC(=O)c2c(O)c(CO)c(CO)c(O)c21 | 85 | 94 | 93 | 118 | 114
CN(C)c1ccc(/C=N/NC(=O)C2COc3ccccc3O2)o1 (stereo unspecified) | – | – | – | – | –
CN1CCN(c2cc(N3CCN(C(=O)c4ccco4)CC3)c3c4c(onc24)-c2ccccc2C3=O)CC1 | – | – | – | – | –
Cc1[nH]n(-c2ccccc2)c(=O)c1CCO | – | – | – | – | –
